Source: ChEMBL document CHEMBL3351896, “Small Molecule that Reverses Dexamethasone Resistance in T-cell Acute Lymphoblastic Leukemia (T-ALL)” (ACS Med Chem Lett, 2014)
Activity calls are given as the source filed them. The rule behind the calls is not given here.

Tested on: CUTLL1
Assay: Growth inhibition of human CUTLL1 cells at 12.5 to 50 uM in presence of 1 uM dexamethasone and 1 uM […] and glucocorticoid receptor antagonist RU486 after 24 hrs by alamar blue assay
Settings: not given

Row | Compound | growth inhibition (GI)
1 | Nc1ncc(-c2ccnc(-c3ccoc3)c2)c(C2CC2)n1 | inactive

Molecular target: T1, Gamma-secretase (Homo sapiens) (UniProt Q96BI3+Q9NZ42+Q8WW43+P49768+Q92542+P49810)
Assay: Inhibition of gamma secretase in human CUTLL1 cells assessed as effect on NOTCH cleavage level at 100 nM in presence of 1 uM dexamethasone after 24 hrs by Western blotting
Type: cell-based
Settings: not given
Outline: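 Dexamethasone-resistant human T-ALL CUTLL1 cells were treated for 24 h with the gamma-secretase inhibitor at 100 nM together with dexamethasone at 1 μM. Intracellular NOTCH (ICN) protein was then measured by Western blot.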

Row | Compound | inhibition
2 | C[C@H](NC(=O)Cc1cc(F)cc(F)c1)C(=O)N[C@H]1N=C(c2ccccc2)c2ccccc2N(C)C1=O | Active

Tested on: CUTLL1
Assay: Growth inhibition of human CUTLL1 cells with high GR expression levels after 48 hrs by alamar blue assay
Type: functional, cell-based
Settings: not given
Outline: (§1)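 Human CUTLL1 T-ALL cells engineered to express high (overexpressed) or low (knockdown) glucocorticoid receptor levels. Exposed to compound alone or with 1 μM dexamethasone. Alamar blue growth inhibition read after 48 h.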

Row | Compound | growth inhibition (GI)
3 | C[C@@H]1C[C@H]2[C@@H]3CCC4=CC(=O)C=C[C@]4(C)[C@@]3(F)[C@@H](O)C[C@]2(C)[C@@]1(O)C(=O)CO | Active

Tested on: not listed separately
Assay: Growth inhibition of human CUTLL1 cells in presence of 1 uM dexamethasone after 48 hrs by alamar blue assay
Type: functional, cell-based
Settings: CUTLL1, 48 h
Outline: (§2)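 CUTLL1 cells given compound alone or with dexamethasone 1 μM. Growth inhibition measured by alamar blue after 48 h.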

Row | Compound | EC50 [µM]
4 | CC(C)c1nc(N)ncc1-c1ccncc1 | > 100
5 | Nc1ncc(-c2ccnc(F)c2)c(C2CC2)n1 | > 100
6 | Nc1ncc(-c2ccccc2)c(C2CC2)n1 | > 100
7 | Nc1ncc(-c2ccnc(-c3ccoc3)c2)c(C2CC2)n1 | 16
8 | Nc1ncc(-c2ccncc2)c(C2CCC2)n1 | > 100
9 | Nc1ncc(-c2ccnc3ccccc23)c(C2CC2)n1 | > 100
10 | Nc1ncc(-c2ccncc2)cn1 | > 100
11 | Cc1ncc(-c2ccncc2)c(C2CC2)n1 | > 100
12 | Nc1ncc(-c2ccccn2)c(C2CC2)n1 | > 100
13 | Nc1ncc(-c2ccncc2-c2ccoc2)c(C2CC2)n1 | 28
14 | Nc1ncc(-c2ccncc2-c2ccccc2)c(C2CC2)n1 | > 100
15 | Nc1ncc(-c2ccnc(Cl)c2)c(C2CC2)n1 | > 100
16 | Nc1ncc(-c2cc(Cl)nc(Cl)c2)c(C2CC2)n1 | 7.6
17 | Nc1ncc(-c2ccncc2)c(-c2ccoc2)n1 | > 100
18 | Cc1nc(N)ncc1-c1ccncc1 | > 100
19 | Nc1ncc(-c2ccncc2)c(-c2ccccc2)n1 | > 100
20 | Nc1ncc(-c2ccc(F)cc2)c(C2CC2)n1 | > 100
21 | COc1ccc(-c2cnc(N)nc2C2CC2)cc1 | > 100
22 | Nc1ncc(-c2cccnc2)c(C2CC2)n1 | > 100
23 | C=Cc1cnccc1-c1cnc(N)nc1C1CC1 | 29

Tested on: not listed separately
Assay: Growth inhibition of human CUTLL1 cells in absence of 1 uM dexamethasone after 48 hrs by alamar blue assay
Type: functional, cell-based
Settings: CUTLL1, 48 h
Outline: as §2

Row | Compound | EC50 [µM]
24 | CC(C)c1nc(N)ncc1-c1ccncc1 | > 100
25 | Nc1ncc(-c2ccnc(F)c2)c(C2CC2)n1 | > 100
26 | Nc1ncc(-c2ccccc2)c(C2CC2)n1 | > 100
27 | Nc1ncc(-c2ccnc(-c3ccoc3)c2)c(C2CC2)n1 | > 100
28 | Nc1ncc(-c2ccncc2)c(C2CCC2)n1 | > 100
29 | Nc1ncc(-c2ccnc3ccccc23)c(C2CC2)n1 | > 100
30 | Nc1ncc(-c2ccncc2)cn1 | > 100
31 | Cc1ncc(-c2ccncc2)c(C2CC2)n1 | > 100
32 | Nc1ncc(-c2ccccn2)c(C2CC2)n1 | > 100
33 | Nc1ncc(-c2ccncc2-c2ccoc2)c(C2CC2)n1 | 28
34 | Nc1ncc(-c2ccncc2-c2ccccc2)c(C2CC2)n1 | > 100
35 | Nc1ncc(-c2ccnc(Cl)c2)c(C2CC2)n1 | > 100
36 | Nc1ncc(-c2cc(Cl)nc(Cl)c2)c(C2CC2)n1 | 10
37 | Nc1ncc(-c2ccncc2)c(-c2ccoc2)n1 | > 100
38 | Cc1nc(N)ncc1-c1ccncc1 | > 100
39 | Nc1ncc(-c2ccncc2)c(-c2ccccc2)n1 | > 100
40 | Nc1ncc(-c2ccc(F)cc2)c(C2CC2)n1 | > 100
41 | COc1ccc(-c2cnc(N)nc2C2CC2)cc1 | > 100
42 | Nc1ncc(-c2cccnc2)c(C2CC2)n1 | > 100
43 | C=Cc1cnccc1-c1cnc(N)nc1C1CC1 | 30

Molecular target: T1, Gamma-secretase (Homo sapiens)
Assay: Inhibition of gamma secretase in human CUTLL1 cells assessed as effect on NOTCH cleavage level at 100 nM after 24 hrs by Western blotting
Type: cell-based
Settings: not given

Row | Compound | inhibition
44 | C[C@H](NC(=O)Cc1cc(F)cc(F)c1)C(=O)N[C@H]1N=C(c2ccccc2)c2ccccc2N(C)C1=O | Active

Tested on: CUTLL1
Assay: Growth inhibition of human CUTLL1 cells with low GR expression levels after 48 hrs by alamar blue assay
Type: functional, cell-based
Settings: not given
Outline: as §1

Row | Compound | growth inhibition (GI)
45 | C[C@@H]1C[C@H]2[C@@H]3CCC4=CC(=O)C=C[C@]4(C)[C@@]3(F)[C@@H](O)C[C@]2(C)[C@@]1(O)C(=O)CO | inactive

Tested on: CUTLL1
Assay: Induction of PARP1 cleavage in human CUTLL1 cells at 1 uM after 24 hrs by western blotting method
Type: functional, cell-based
Settings: not given

Row | Compound | Activity
46 | C[C@@H]1C[C@H]2[C@@H]3CCC4=CC(=O)C=C[C@]4(C)[C@@]3(F)[C@@H](O)C[C@]2(C)[C@@]1(O)C(=O)CO | inactive
